Bioassay records: PubChem, several laboratories
Only some compounds are listed: those with a hit (about 3.7% of all), similar ones and a draw of the others.
WT yeast gro inh = growth inhibition of WT yeast, mitochondrial fusion screen; actives 2.1% (n = 190,000); mitochondrial fusion phenotypic screen, WT strain; inhibition, % at 10 µM; in the data active = inhibition above about 58%; tested in S. cerevisiae
EBV gp42 inh = inhibitors of Epstein-Barr virus glycoprotein 42. Fluorescence polarization binding assay, mP read-out. actives 0.42% (n = 220,000). Q1HVG2. inhibition, % (tested at 21.74 µM). AID 1085; in the data active = inhibition above about 50%
14-3-3 Bad inh = disrupts binding of bovine 14-3-3 zeta to phospho-Bad peptide; TR-FRET 14-3-3zeta/Dy647-pBad peptide displacement, 1 h; inhibition, % at 21.7 µM; actives 0.71% (n = 220,000); P63103;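 active = inhibition above about 70%, limit read from the data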;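 also: 0% = full 14-3-3 plus peptide FRET controls and 100% = background without 14-3-3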
eIF4E-4G inh = blocks eIF4E binding to eIF4G | P63073+Q04637 | TR-FRET eIF4E-eIF4GI(517-606) binding, 2 h | inhibition, % at 21.7 µM | actives 0.37% (n = 220,000);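 also: 0% = full FRET control wells and 100% = background wells lacking eIF4GI fragment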
RBBP9 inhibitor = human RBBP9 hydrolase inhibition; O75884; recombinant RBBP9, FP-Rh probe fluorescence polarization; inhibition, % at 7.94 µM; actives 0.2% (n = 220,000);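 active = inhibition above the campaign mean of all tested compounds plus 3 SD, cut at about 14% in these data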;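 also: plate controls were DMSO wells with RBBP9 for no effect and wells lacking RBBP9 protein for full effect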
Target sequence (O75884 whole entry, looked up): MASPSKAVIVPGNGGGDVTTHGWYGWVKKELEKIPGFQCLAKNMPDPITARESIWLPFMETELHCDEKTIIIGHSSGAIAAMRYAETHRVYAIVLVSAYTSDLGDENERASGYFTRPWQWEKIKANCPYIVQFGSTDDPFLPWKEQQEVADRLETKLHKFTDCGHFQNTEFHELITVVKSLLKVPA
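System: RBBP9 protein / Quantity: 2.5 µM RBBP9 dispensing solution, before mixing / Also added: Serine-hydrolase probe FP-Rh, 375 nM pre-mixing / Dosing: 7.94 µM single dose, 0.794% DMSO / Timing: enzyme-compound preincubation 30 min, then probe labeling 45 min, 25 °C / Signal: FP readout at 525/598 nm / Controls: DMSO-treated enzyme wells and wells lacking RBBP9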
p47phox inh = p47phox (human) inhibition | p47phox/p22phox peptide binding, fluorescence polarization, 2 h | inhibition, % at 24.7 µM | actives 0.53% (n = 220,000) | AID 1274;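 also: 0% = p47phox with labelled peptide and 100% = labelled peptide alone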
Target sequence (P14598 whole entry, looked up): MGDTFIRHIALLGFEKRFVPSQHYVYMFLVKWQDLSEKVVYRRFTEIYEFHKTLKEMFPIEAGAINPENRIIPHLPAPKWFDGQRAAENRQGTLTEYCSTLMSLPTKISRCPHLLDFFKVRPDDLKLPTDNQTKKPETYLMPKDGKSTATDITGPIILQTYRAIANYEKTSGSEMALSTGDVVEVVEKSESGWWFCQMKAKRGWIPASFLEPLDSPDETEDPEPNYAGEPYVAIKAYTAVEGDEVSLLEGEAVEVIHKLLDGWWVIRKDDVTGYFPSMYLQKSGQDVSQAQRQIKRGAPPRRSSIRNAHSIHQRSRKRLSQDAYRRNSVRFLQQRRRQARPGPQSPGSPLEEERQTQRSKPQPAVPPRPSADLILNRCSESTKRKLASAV
Starred values were filed as active, the others as inactive; · = not tested or not shown; [ ] = remark or other dose.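 The calls were made as follows, unless noted: active = inhibition above about 30% (limit read from the data); inactive = the rest.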

SMILES	WT yeast gro inh	EBV gp42 inh	14-3-3 Bad inh	eIF4E-4G inh	RBBP9 inhibitor	p47phox inh
COc1cc(/C=C/C(=O)O)cc(S(=O)(=O)Nc2ccccc2Oc2ccccc2)c1OC	·	-20	3	-7	-12	-12
CC(C)(C)n1nnnc1C(c1cccs1)N(Cc1cccnc1)Cc1ccccc1Cl (stereo not drawn)	74*	-4	-5	-2	0	0
CCC(C)N1CNc2c(c(=O)[nH]c(=S)n2-c2cccc(C)c2)C1 (stereo not drawn)	-4	-8	-2	2	3	0
CC[C@@H](C)C(NC(=O)OC(C)(C)C)c1cn([C@@H](Cc2cc3ccccc3[nH]2)C(=O)N2CCN(C(=O)OC(C)(C)C)CC2)nn1 (stereo partly drawn)	-1	-9	3	1	-5	-7
O=C(COC(=O)Cc1c(Cl)cccc1Cl)Nc1ccccc1-c1ccccc1	81*	10	1	-2	-9	-7
Cn1cc(C(=O)c2ccc(Cl)cc2Cl)cc1C(=O)O	92*	-7	-4	1	0	-1
OC(COc1ccc2ccccc2c1Br)Cn1ccnc1 (stereo not drawn)	71*	-9	0	2	-4	-13
NC1=NS(=O)(=O)NC1c1ccc(Br)cc1 (stereo not drawn)	-1	-7	-2	0	0	-6
COc1ccc(NC(=O)c2ccc(-c3ccccc3C(F)(F)F)o2)cc1	67*	-9	37	5	-13	-10
CC(C)c1ccc(OCC(=O)NC2=NCCS2)cc1	-7	4	-1	-1	-1	-2
Cc1ccc(S(=O)(=O)c2nc(Nc3nccs3)sc2Cl)cc1	62*	-4	-3	-1	-6	-28
CSc1nc(-c2ccco2)nn1S(=O)(=O)c1ccccc1	-2	10	81*	20	8	-3
CN=c1scc(-c2ccccc2F)n1/N=C(\C)c1cccnc1	71*	1	6	10	-4	10
O=C(Nc1ccc(N2CCOCC2)cc1)c1nc2ccccc2s1	·	3	-4	-5	-6	-10
CCSc1nnc(NC(=O)COc2ccccc2)s1	0	1	14	-4	-6	-4
Cn1nc(N)c2c(-c3ccc(Cl)cc3)c(C#N)c(N)nc21	13	-19	8	-6	-2	62*
CCOC(=O)c1sc2nc(CSc3ccccc3)nc(N3CCC(C(N)=O)CC3)c2c1C	71*	-8	-12	2	-3	-16
CCCS(=O)(=O)N1CCN(Cc2ccccc2C(F)(F)F)CC1	8	1	58	-6	-6	0
CN(C)Cc1cc(C(C)(C)C)cc(C(C)(C)C)c1O	·	-2	-3	-1	-5	-10
CCOC(=O)N1CCN(CC(=O)c2ccc3c(c2)CCN3C(C)=O)CC1	9	-8	-21	2	-8	49*
CCn1c(=O)c(C(=O)CN2CCN(S(=O)(=O)c3cc(C)ccc3C)CC2)c(N)n(Cc2ccccc2)c1=O	28	12	-9	-12	-8	-67
COc1ccc(-c2ocnc2C(=O)NCc2nn(-c3ccccc3)nc2C)cc1	·	-8	-4	2	-7	-13
COc1ccc(-n2c(SCc3ccc([N+](=O)[O-])cc3)nnc2-c2ccc(C)cc2)cc1	43	3	92*[fluorescence artefact?]	1	-10	-6
O=C(O)CCCCCN1C(=O)/C(=C\c2ccc(-c3ccc(Cl)cc3)o2)SC1=S	·	25	71*	24	4	16
Cc1ccc2nc(N(CCN(C)C)C(=O)/C=C/c3cccs3)sc2c1	30	11	-3	-6	-9	3
SMILES	WT yeast gro inh	EBV gp42 inh	14-3-3 Bad inh	eIF4E-4G inh	RBBP9 inhibitor	p47phox inh
O=C(c1ccco1)N1CCN(C(c2ccccc2Cl)c2nnnn2Cc2ccco2)CC1 (stereo not drawn)	-11	-11	79*	6	-1	4
C(=N\N1CCN(C2c3ccccc3-c3ccccc32)CC1)/c1ccccn1	67*	-9	1	4	-8	-10
COc1ccc(C(=O)COC(=O)CNC(=O)c2ccc(OC)cc2)cc1	-1	6	5	0	-13	-4
CCOC(=O)/C(C#N)=C1/C=C(C)NC(c2ccccc2O)=N1	-12	-10	-6	1	-1	-34
C/C(=N\NC(=S)NCc1ccccc1)c1cccc(Br)c1	70*	-12	-11	-1	2	-22
CC(CO)Nc1nc(SCc2ccccc2)nc2sc3c(c12)CCC3 (stereo not drawn)	75*	6	-9	-2	-1	-22
c1ccc(-c2noc(-c3ccc4ccccc4c3)n2)nc1	2	-11	-1	2	-10	-29
CCn1c(SCC(=O)Nc2ccc(Cl)cc2)nc2nc3c(cc2c1=O)CCCC3	36	-3	10	3	-12	1
N#Cc1ccc(S(=O)(=O)N2CCc3[nH]c4ccc(F)cc4c3C2)cc1	·	-3	-11	-3	-5	-13
N#Cc1cccc(NC(=O)COC(=O)CCc2nc3ccccc3c(=O)[nH]2)c1	12	6	11	3	-4	-9
COc1ccc(N2CCN(C(=O)c3ccc(Br)cc3)CC2)c([N+](=O)[O-])c1	69*	-11	-2	3	-3	3
COc1cc(OC)c(/C=N/NC(=O)c2ccncc2)cc1Br	-2	-1	-4	-1	-2	-19
CN(C)c1nn(C(=O)Nc2cccc(C(F)(F)F)c2)cc1-c1ccccc1	63*	-2	7	0	-7	-14
Cc1ccc(C)c(SCC(=O)Nc2nnc(-c3ccccc3)o2)c1	73*	-6	-10	4	6	-11
O=C(C1CCN(S(=O)(=O)c2cccnc2)CC1)N1CCN(c2cccc(Cl)c2)CC1	-2	-6	2	86*	-5	-4
CC(C)CCNC(=O)C12CN(Cc3ccccc3)CC1C(c1ccc([N+](=O)[O-])cc1)=NO2 (stereo not drawn)	41	4	49	-4	-9	3
COc1ccc(CCC(C)Nc2cccc(F)c2)cc1 (stereo not drawn)	-5	-20	86*	3	-8	-12
CCCCN(Cc1cc2cccc(C)c2[nH]c1=O)S(C)(=O)=O	·	-6	9	-3	-1	-3
Clc1ccc(C(c2nnnn2C2CCCCC2)N(Cc2cccnc2)Cc2ccco2)cc1 (stereo not drawn)	70*	-5	0	-4	1	-14
Cc1nc(Cl)c2c(n1)NC(=O)CO2	·	-10	1	3	-5	-15
CCC(C)NC(=O)C(=O)NCc1ccccn1 (stereo not drawn)	-19	4	-7	3	1	-5
COc1ccc(CN2CCN(c3ccccn3)CC2)cc1OCc1ccccc1	13	-17	70*	4	-9	-5
O=C(CNC1CCCCCC1)Nc1ccccc1N1CCCCC1	-16	1	57	6	3	-6
O=C(NCc1ccco1)C1CCN(C(=O)c2cc3sccc3n2Cc2ccc(Cl)cc2)CC1	61*	-6	-6	2	-15	-18
O=c1cc(N2CCCCC2)c(-c2ccccc2)nn1Cc1ccccc1	76*	9	-6	-1	-7	-4
